Assay results as given in ChEMBL document CHEMBL5724801, “EUbOPEN Chemogenomics Library - Multiplex” (2024).
“And” between values parts separate entries of the source, which are not always exact repeats. Equal entries are not always repeated.

Tested on: HEK-293T
Test: Multiplex assay against HEK293T
Format: toxicity, cell-based
Conditions: human
How it was run: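 At seeding, live cells were stained with Hoechst33342, BioTracker Green Microtubule Cytoskeleton Dye, MitoTracker Red and Annexin V Alexa Fluor 680. After compound addition they were imaged on a CQ1 microscope at 37°C and 5% CO2, and CellPathfinder machine-learning gating sorted them into Hoechst high-intensity objects or normal cells, with normal cells further split into healthy, pyknosed or fragmented nuclei and pyknosed cells into mitotic or apoptotic. Tubulin, mitochondrial-mass and membrane-permeability phenotypes are given as per cents of cells with healthy nuclei.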

[1] = 12 h, 1 µM, compound concentration 1 uM
[2] = 12 h, 10 µM, compound concentration 10 uM
[3] = 24 h, 1 µM, compound concentration 1 uM
[4] = 24 h, 10 µM, compound concentration 10 uM
[5] = 48 h, 1 µM, compound concentration 1 uM
[6] = 48 h, 10 µM, compound concentration 10 uM

CN1CCN2c3ccccc3Cc3ccccc3C2C1.Cl (stereo unspecified) [MIANSERIN HYDROCHLORIDE]
Population Apoptotic (%) [1]: 23% and 46%
Population Fragmented Nuclei (%) [1]: 5% and 7%
Population Healthy Nuclei (%) [1]: 79% and 77%
Population Hoechst High Intensity Objects (%) [1]: 5% and 10%
Population Membrane Permeable-Phenotype (%) [1]: 0%
Population Mitochondria Different-Phenotype (%) [1]: 36% and 63%
Population Mitotic Cells (%) [1]: 76% and 53%
Population Normal (%) [1]: 94% and 89%
Population Pyknosed Nuclei (%) [1]: 14%
Population Tubulin-Different-Phenotype (%) [1]: 21% and 17%
Total Cell Count [1]: 338 and 376
Population Apoptotic (%) [2]: 34% and 42%
Population Fragmented Nuclei (%) [2]: 5%
Population Healthy Nuclei (%) [2]: 81% and 85%
Population Hoechst High Intensity Objects (%) [2]: 9% and 4%
Population Membrane Permeable-Phenotype (%) [2]: 1% and 0%
Population Mitochondria Different-Phenotype (%) [2]: 45% and 53%
Population Mitotic Cells (%) [2]: 65% and 57%
Population Normal (%) [2]: 90% and 95%
Population Pyknosed Nuclei (%) [2]: 13% and 8%
Population Tubulin-Different-Phenotype (%) [2]: 40% and 28%
Total Cell Count [2]: 410 and 491
Population Apoptotic (%) [3]: 22% and 26%
Population Fragmented Nuclei (%) [3]: 9% and 10%
Population Healthy Nuclei (%) [3]: 80%
Population Hoechst High Intensity Objects (%) [3]: 1% and 8%
Population Membrane Permeable-Phenotype (%) [3]: 0%
Population Mitochondria Different-Phenotype (%) [3]: 21% and 37%
Population Mitotic Cells (%) [3]: 77% and 73%
Population Normal (%) [3]: 98% and 91%
Population Pyknosed Nuclei (%) [3]: 10% and 9%
Population Tubulin-Different-Phenotype (%) [3]: 14% and 16%
Total Cell Count [3]: 479 and 486
Population Apoptotic (%) [4]: 24% and 32%
Population Fragmented Nuclei (%) [4]: 8% and 5%
Population Healthy Nuclei (%) [4]: 77% and 84%
Population Hoechst High Intensity Objects (%) [4]: 5% and 3%
Population Membrane Permeable-Phenotype (%) [4]: 0%
Population Mitochondria Different-Phenotype (%) [4]: 31% and 36%
Population Mitotic Cells (%) [4]: 75% and 67%
Population Normal (%) [4]: 94% and 96%
Population Pyknosed Nuclei (%) [4]: 14% and 10%
Population Tubulin-Different-Phenotype (%) [4]: 34% and 21%
Total Cell Count [4]: 486 and 612
Population Apoptotic (%) [5]: 13% and 37%
Population Fragmented Nuclei (%) [5]: 15% and 16%
Population Healthy Nuclei (%) [5]: 77% and 78%
Population Hoechst High Intensity Objects (%) [5]: 1% and 3%
Population Membrane Permeable-Phenotype (%) [5]: 1% and 0%
Population Mitochondria Different-Phenotype (%) [5]: 15% and 18%
Population Mitotic Cells (%) [5]: 86% and 62%
Population Normal (%) [5]: 98% and 96%
Population Pyknosed Nuclei (%) [5]: 6% and 4%
Population Tubulin-Different-Phenotype (%) [5]: 9%
Total Cell Count [5]: 812 and 761
Population Apoptotic (%) [6]: 24% and 35%
Population Fragmented Nuclei (%) [6]: 14%
Population Healthy Nuclei (%) [6]: 76% and 79%
Population Hoechst High Intensity Objects (%) [6]: 2% and 1%
Population Membrane Permeable-Phenotype (%) [6]: 0% and 1%
Population Mitochondria Different-Phenotype (%) [6]: 18% and 14%
Population Mitotic Cells (%) [6]: 75% and 64%
Population Normal (%) [6]: 97% and 98%
Population Pyknosed Nuclei (%) [6]: 8% and 6%
Population Tubulin-Different-Phenotype (%) [6]: 17% and 11%
Total Cell Count [6]: 702 and 860
